In ChEMBL document CHEMBL1135742, “Modification of the structure of a metallopeptide: synthesis and biological evaluation of (111)In-labeled DOTA-conjugated rhenium-cyclized alpha-MSH analogues” (J Med Chem, 2002):

Organism: Mus musculus
Assay: Uptake Ratio of Tumor/blood (each in % ID/g) in B16/F1 Murine Melanoma-Bearing C57 Mice at 4 h
Assay type: functional, organism-based
Conditions: not given
In short: (§1)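 C57 BL/6 female mice (7–8 weeks) carried B16/F1 tumours from 1×10^6 cells given s.c. in the right flank; tumours were ~500 mg at 9–10 days. Each mouse received […] of HPLC-purified, neutralized 111In-DOTA peptide via the tail vein. Mice were killed at 0.5, 2, 4 or 24 h pi. Tissues were weighed and γ-counted, expressed as % ID/g; ratios were tumor/tissue % ID/g.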
Ac-Lys(DOTA)-ReCCEHdFRWCKPV-NH2 gave an Uptake ratio of 88.7.

Organism: Mus musculus
Assay: Uptake Ratio of Tumor/muscle (each in % ID/g) in B16/F1 Murine Melanoma-Bearing C57 Mice at 4 h
Assay type: functional, organism-based
Conditions: Muscle tissue
In short: (§2)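 Female C57 BL/6 mice, 7–8 weeks old, carried subcutaneous right-flank B16/F1 tumors from 1×10^6 cells and were used 9–10 days later at ~500 mg tumor weight. Each received […] of HPLC-purified, pH-neutralized ¹¹¹In-DOTA peptide by tail vein. Tumor and organs were excised at the stated time, weighed and γ-counted. Each tissue was taken as % ID/g, and tumor/normal-tissue ratios were formed from these values.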
Substance Ac-Lys(DOTA)-ReCCEHdFRWCKPV-NH2 has an Uptake ratio of 3400.

Organism: Mus musculus
Assay: Uptake Ratio of Tumor/liver (each in % ID/g) in B16/F1 Murine Melanoma-Bearing C57 Mice at 4 h
Assay type: functional, organism-based
Conditions: not given
In short: as §1
Ac-Lys(DOTA)-ReCCEHdFRWCKPV-NH2 gave an Uptake ratio of 20.8.

Organism: Mus musculus
Assay: Uptake Ratio of Tumor/lungs (each in % ID/g) in B16/F1 Murine Melanoma-Bearing C57 Mice at 24 h
Assay type: functional, organism-based
Conditions: not given
In short: as §2
Ac-Lys(DOTA)-ReCCEHdFRWCKPV-NH2 was tested, and the Uptake ratio was 22.9.

Organism: Mus musculus
Assay: Radioactivity uptake in the pancreas was expressed as a percentage of the injected radioactive dose per gram of tissue (% ID/g) in B16/F1 Murine Melanoma-Bearing C57 Mice at 2 h
Assay type: functional, organism-based
Conditions: not given
In short: as §1
With Ac-Lys(DOTA)-ReCCEHdFRWCKPV-NH2 the ID/g was 0.074%.

Organism: Mus musculus
Assay: Radioactivity uptake in the blood was expressed as a percentage of the injected radioactive dose per gram of tissue (% ID/g) in B16/F1 Murine Melanoma-Bearing C57 Mice at 0.5 h
Assay type: functional, organism-based
Conditions: not given
In short: as §1
In the case of Ac-Lys(DOTA)-ReCCEHdFRWCKPV-NH2, the ID/g is reported as 1.99%.

Organism: Mus musculus
Assay: Uptake Ratio of Tumor/blood (each in % ID/g) in B16/F1 Murine Melanoma-Bearing C57 Mice at 0.5 h
Assay type: functional, organism-based
Conditions: not given
In short: as §1
Ac-Lys(DOTA)-ReCCEHdFRWCKPV-NH2 was tested, and the Uptake ratio was 3.8.

Organism: Mus musculus
Assay: Radioactivity uptake in the liver was expressed as a percentage of the injected radioactive dose per gram of tissue (% ID/g) in B16/F1 Murine Melanoma-Bearing C57 Mice at 24 h
Assay type: functional, organism-based
Conditions: not given
In short: as §1
Ac-Lys(DOTA)-ReCCEHdFRWCKPV-NH2 gave an ID/g of 0.28%.

Organism: Mus musculus
Assay: Uptake Ratio of Tumor/blood (each in % ID/g) in B16/F1 Murine Melanoma-Bearing C57 Mice at 24 h
Assay type: functional, organism-based
Conditions: not given
In short: as §1
In the case of Ac-Lys(DOTA)-ReCCEHdFRWCKPV-NH2, the Uptake ratio is reported as 67.2.

Organism: Mus musculus
Assay: Uptake Ratio of Tumor/lungs (each in % ID/g) in B16/F1 Murine Melanoma-Bearing C57 Mice at 4 h
Assay type: functional, organism-based
Conditions: not given
In short: as §2
For Ac-Lys(DOTA)-ReCCEHdFRWCKPV-NH2, the Uptake ratio was 48.4.

Organism: Mus musculus
Assay: Radioactivity uptake in the liver was expressed as a percentage of the injected radioactive dose per gram of tissue (% ID/g) in B16/F1 Murine Melanoma-Bearing C57 Mice at 0.5 h
Assay type: functional, organism-based
Conditions: not given
In short: as §1
Substance Ac-Lys(DOTA)-ReCCEHdFRWCKPV-NH2 has an ID/g of 0.66%.

Organism: Mus musculus
Assay: Uptake Ratio of Tumor/kidneys (each in % ID/g) in B16/F1 Murine Melanoma-Bearing C57 Mice at 0.5 h
Assay type: functional, organism-based
Conditions: Kidney
In short: as §1
Ac-Lys(DOTA)-ReCCEHdFRWCKPV-NH2 showed an Uptake ratio of 0.3.

Organism: Mus musculus
Assay: Radioactivity uptake in the kidneys was expressed as a percentage of the injected radioactive dose per gram of tissue (% ID/g) in B16/F1 Murine Melanoma-Bearing C57 Mice at 0.5 h
Assay type: functional, organism-based
Conditions: Kidney
In short: as §1
In the case of Ac-Lys(DOTA)-ReCCEHdFRWCKPV-NH2, the ID/g is reported as 23.4%.

Organism: Mus musculus
Assay: Radioactivity uptake in the liver was expressed as a percentage of the injected radioactive dose per gram of tissue (% ID/g) in B16/F1 Murine Melanoma-Bearing C57 Mice at 4 h
Assay type: functional, organism-based
Conditions: not given
In short: as §1
For Ac-Lys(DOTA)-ReCCEHdFRWCKPV-NH2, the ID/g was 0.29%.

Organism: Mus musculus
Assay: Uptake Ratio of Tumor/kidneys (each in % ID/g) in B16/F1 Murine Melanoma-Bearing C57 Mice at 24 h
Assay type: functional, organism-based
Conditions: Kidney
In short: as §1
In the case of Ac-Lys(DOTA)-ReCCEHdFRWCKPV-NH2, the Uptake ratio is reported as 0.27.

Organism: Mus musculus
Assay: Radioactivity uptake in the heart was expressed as a percentage of the injected radioactive dose per gram of tissue (% ID/g) in B16/F1 Murine Melanoma-Bearing C57 Mice at 4 h
Assay type: functional, organism-based
Conditions: not given
In short: as §1
Ac-Lys(DOTA)-ReCCEHdFRWCKPV-NH2 showed an ID/g of 0.029%.

Organism: Mus musculus
Assay: Uptake Ratio of Tumor/kidneys (each in % ID/g) in B16/F1 Murine Melanoma-Bearing C57 Mice at 4 h
Assay type: functional, organism-based
Conditions: Kidney
In short: as §1
Work on Ac-Lys(DOTA)-ReCCEHdFRWCKPV-NH2 yielded an Uptake ratio of 0.28.

Organism: Mus musculus
Assay: Radioactivity uptake in the lungs was expressed as a percentage of the injected radioactive dose per gram of tissue (% ID/g) in B16/F1 Murine Melanoma-Bearing C57 Mice at 2 h
Assay type: functional, organism-based
Conditions: Lung
In short: as §1
For Ac-Lys(DOTA)-ReCCEHdFRWCKPV-NH2, the ID/g was 0.18%.

Organism: Mus musculus
Assay: Uptake Ratio of Tumor/muscle (each in % ID/g) in B16/F1 Murine Melanoma-Bearing C57 Mice at 24 h
Assay type: functional, organism-based
Conditions: Muscle tissue
In short: as §2
Work on Ac-Lys(DOTA)-ReCCEHdFRWCKPV-NH2 yielded an Uptake ratio of 13.3.

Organism: Mus musculus
Assay: Uptake Ratio of Tumor/kidneys (each in % ID/g) in B16/F1 Murine Melanoma-Bearing C57 Mice at 2 h
Assay type: functional, organism-based
Conditions: Kidney
In short: as §1
Ac-Lys(DOTA)-ReCCEHdFRWCKPV-NH2 was tested, and the Uptake ratio was 0.46.

Organism: Mus musculus
Assay: Radioactivity uptake in the blood was expressed as a percentage of the injected radioactive dose per gram of tissue (% ID/g) in B16/F1 Murine Melanoma-Bearing C57 Mice at 2 h
Assay type: functional, organism-based
Conditions: not given
In short: as §1
Ac-Lys(DOTA)-ReCCEHdFRWCKPV-NH2 was tested, and the ID/g was 0.09%.

Organism: Mus musculus
Assay: Radioactivity uptake in the heart was expressed as a percentage of the injected radioactive dose per gram of tissue (% ID/g) in B16/F1 Murine Melanoma-Bearing C57 Mice at 0.5 h
Assay type: functional, organism-based
Conditions: not given
In short: as §1
With Ac-Lys(DOTA)-ReCCEHdFRWCKPV-NH2 the ID/g was 0.86%.

Organism: Mus musculus
Assay: Uptake Ratio of Tumor/liver (each in % ID/g) in B16/F1 Murine Melanoma-Bearing C57 Mice at 0.5 h
Assay type: functional, organism-based
Conditions: not given
In short: as §1
Work on Ac-Lys(DOTA)-ReCCEHdFRWCKPV-NH2 yielded an Uptake ratio of 10.7.

Organism: Mus musculus
Assay: Uptake Ratio of Tumor/blood (each in % ID/g) in B16/F1 Murine Melanoma-Bearing C57 Mice at 2 h
Assay type: functional, organism-based
Conditions: not given
In short: as §1
For Ac-Lys(DOTA)-ReCCEHdFRWCKPV-NH2, the Uptake ratio was 175.

Organism: Mus musculus
Assay: Radioactivity uptake in the spleen was expressed as a percentage of the injected radioactive dose per gram of tissue (% ID/g) in B16/F1 Murine Melanoma-Bearing C57 Mice at 0.5 h
Assay type: functional, organism-based
Conditions: not given
In short: as §1
For Ac-Lys(DOTA)-ReCCEHdFRWCKPV-NH2, the ID/g was 0.51%.

Organism: Mus musculus
Assay: Uptake Ratio of Tumor/liver (each in % ID/g) in B16/F1 Murine Melanoma-Bearing C57 Mice at 24 h
Assay type: functional, organism-based
Conditions: not given
In short: as §1
In the case of Ac-Lys(DOTA)-ReCCEHdFRWCKPV-NH2, the Uptake ratio is reported as 12.7.

Organism: Mus musculus
Assay: Radioactivity uptake in the muscle was expressed as a percentage of the injected radioactive dose per gram of tissue (% ID/g) in B16/F1 Murine Melanoma-Bearing C57 Mice at 4 h
Assay type: functional, organism-based
Conditions: not given
In short: as §1
Work on Ac-Lys(DOTA)-ReCCEHdFRWCKPV-NH2 yielded an ID/g of 0.017%.

Organism: Mus musculus
Assay: Uptake Ratio of Tumor/muscle (each in % ID/g) in B16/F1 Murine Melanoma-Bearing C57 Mice at 0.5 h
Assay type: functional, organism-based
Conditions: Muscle tissue
In short: as §2
Work on Ac-Lys(DOTA)-ReCCEHdFRWCKPV-NH2 yielded an Uptake ratio of 17.6.

Organism: Mus musculus
Assay: Radioactivity uptake in the pancreas was expressed as a percentage of the injected radioactive dose per gram of tissue (% ID/g) in B16/F1 Murine Melanoma-Bearing C57 Mice at 0.5 h
Assay type: functional, organism-based
Conditions: not given
In short: as §1
Substance Ac-Lys(DOTA)-ReCCEHdFRWCKPV-NH2 has an ID/g of 0.48%.

Organism: Mus musculus
Assay: Radioactivity uptake in the muscle was expressed as a percentage of the injected radioactive dose per gram of tissue (% ID/g) in B16/F1 Murine Melanoma-Bearing C57 Mice at 2 h
Assay type: functional, organism-based
Conditions: not given
In short: as §1
Substance Ac-Lys(DOTA)-ReCCEHdFRWCKPV-NH2 has an ID/g of 0.02%.

Organism: Mus musculus
Assay: Radioactivity uptake in the lungs was expressed as a percentage of the injected radioactive dose per gram of tissue (% ID/g) in B16/F1 Murine Melanoma-Bearing C57 Mice at 0.5 h
Assay type: functional, organism-based
Conditions: Lung
In short: as §1
Work on Ac-Lys(DOTA)-ReCCEHdFRWCKPV-NH2 yielded an ID/g of 1.51%.

Organism: Mus musculus
Assay: Radioactivity uptake in the heart was expressed as a percentage of the injected radioactive dose per gram of tissue (% ID/g) in B16/F1 Murine Melanoma-Bearing C57 Mice at 24 h
Assay type: functional, organism-based
Conditions: not given
In short: as §1
Substance Ac-Lys(DOTA)-ReCCEHdFRWCKPV-NH2 has an ID/g of 0.13%.

Organism: Mus musculus
Assay: Radioactivity uptake in the muscle was expressed as a percentage of the injected radioactive dose per gram of tissue (% ID/g) in B16/F1 Murine Melanoma-Bearing C57 Mice at 24 h
Assay type: functional, organism-based
Conditions: not given
In short: as §1
For Ac-Lys(DOTA)-ReCCEHdFRWCKPV-NH2, the ID/g was 0.11%.

Organism: Mus musculus
Assay: Radioactivity uptake in the lungs was expressed as a percentage of the injected radioactive dose per gram of tissue (% ID/g) in B16/F1 Murine Melanoma-Bearing C57 Mice at 24 h
Assay type: functional, organism-based
Conditions: Lung
In short: as §1
Substance Ac-Lys(DOTA)-ReCCEHdFRWCKPV-NH2 has an ID/g of 0.14%.
